Several values for one entry are separate records, joined by “and”; a condition that tells them apart may be missing. Identical values can stand only once.
System: U2OS
Assay: Multiplex assay against U2OS
Assay type: toxicity, cell-based
Settings: human
In short: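 Imaging took place on a CQ1 microscope at 37°C and 5% CO2 once compound had been added to live cells stained at seeding with Hoechst33342, BioTracker Green Microtubule Cytoskeleton Dye, MitoTracker Red and Annexin V Alexa Fluor 680. CellPathfinder machine-learning gating classed cells as Hoechst high-intensity objects or normal cells, classed normal cells as having healthy, pyknosed or fragmented nuclei, and classed pyknosed cells as mitotic or apoptotic. Tubulin, mitochondrial-mass and membrane-permeability phenotypes are per cents of the healthy-nucleus cells.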

[1] = 12 h, 1 µM, compound concentration 1 uM
[2] = 12 h, 10 µM, compound concentration 10 uM
[3] = 24 h, 1 µM, compound concentration 1 uM
[4] = 24 h, 10 µM, compound concentration 10 uM
[5] = 48 h, 1 µM, compound concentration 1 uM
[6] = 48 h, 10 µM, compound concentration 10 uM

COCCNc1nc2ccc(C#CC3(O)CCCCC3)cc2n1-c1ccnc(N)n1
Population Apoptotic (%) [1]: 53.85% and 25% | Population Fragmented Nuclei (%) [1]: 1.38% and 4.59% | Population Healthy Nuclei (%) [1]: 91.46% and 77.06% | Population Hoechst High Intensity Objects (%) [1]: 0% | Population Membrane Permeable-Phenotype (%) [1]: 0.9% and 4.76% | Population Mitochondria Different-Phenotype (%) [1]: 0% and 4.76% | Population Mitotic Cells (%) [1]: 46.15% and 75% | Population Normal (%) [1]: 100% | Population Pyknosed Nuclei (%) [1]: 7.16% and 18.35% | Population Tubulin-Different-Phenotype (%) [1]: 0.6% and 0% | Population Apoptotic (%) [2]: 38.46% and 41.03% | Population Fragmented Nuclei (%) [2]: 1.89% and 3.8% | Population Healthy Nuclei (%) [2]: 82.78% and 75% | Population Hoechst High Intensity Objects (%) [2]: 0% | Population Membrane Permeable-Phenotype (%) [2]: 8.26% and 7.25% | Population Mitotic Cells (%) [2]: 61.54% and 58.97% | Population Normal (%) [2]: 100% | Population Pyknosed Nuclei (%) [2]: 15.33% and 21.2% | Population Tubulin-Different-Phenotype (%) [2]: 15.38% and 10.87% | Total Cell Count [2]: 424 and 184 | Population Apoptotic (%) [3]: 34.62% and 40% | Population Fragmented Nuclei (%) [3]: 0.86% and 3.12% | Population Healthy Nuclei (%) [3]: 87.96% and 85.16% | Population Hoechst High Intensity Objects (%) [3]: 0% | Population Membrane Permeable-Phenotype (%) [3]: 0.49% and 4.59% | Population Mitochondria Different-Phenotype (%) [3]: 0.24% and 2.75% | Population Mitotic Cells (%) [3]: 65.38% and 60% | Population Normal (%) [3]: 100% | Population Pyknosed Nuclei (%) [3]: 11.18% and 11.72% | Population Tubulin-Different-Phenotype (%) [3]: 0.73% and 0% | Population Apoptotic (%) [4]: 27.97% and 41.07% | Population Fragmented Nuclei (%) [4]: 1.32% and 3.03% | Population Healthy Nuclei (%) [4]: 76.5% and 68.69% | Population Hoechst High Intensity Objects (%) [4]: 0% | Population Membrane Permeable-Phenotype (%) [4]: 2.7% and 6.62% | Population Mitotic Cells (%) [4]: 72.03% and 58.93% | Population Normal (%) [4]: 100% | Population Pyknosed Nuclei (%) [4]: 22.18% and 28.28% | Population Tubulin-Different-Phenotype (%) [4]: 15.72% and 8.82% | Total Cell Count [4]: 532 and 198 | Population Apoptotic (%) [5]: 38.1% and 52% | Population Fragmented Nuclei (%) [5]: 2.24% and 2.58% | Population Healthy Nuclei (%) [5]: 88.37% and 84.54% | Population Hoechst High Intensity Objects (%) [5]: 0% | Population Membrane Permeable-Phenotype (%) [5]: 0.63% and 0.61% | Population Mitochondria Different-Phenotype (%) [5]: 0% and 2.44% | Population Mitotic Cells (%) [5]: 61.9% and 48% | Population Normal (%) [5]: 100% | Population Pyknosed Nuclei (%) [5]: 9.4% and 12.89% | Population Tubulin-Different-Phenotype (%) [5]: 1.14% and 1.22% | Population Apoptotic (%) [6]: 45.97% and 47.78% | Population Fragmented Nuclei (%) [6]: 2.08% and 1.2% | Population Healthy Nuclei (%) [6]: 81.79% and 62.65% | Population Hoechst High Intensity Objects (%) [6]: 0% | Population Membrane Permeable-Phenotype (%) [6]: 2.38% and 2.56% | Population Mitotic Cells (%) [6]: 54.03% and 52.22% | Population Normal (%) [6]: 100% | Population Pyknosed Nuclei (%) [6]: 16.12% and 36.14% | Population Tubulin-Different-Phenotype (%) [6]: 13.35% and 7.69%

Br.CS(=O)(=O)Nc1c(O)ccc2c1CCCC2C1=NCCN1 (stereo not given)
Population Apoptotic (%) [1]: 63% and 80% | Population Fragmented Nuclei (%) [1]: 20% and 13% | Population Healthy Nuclei (%) [1]: 75% and 82% | Population Hoechst High Intensity Objects (%) [1]: 2% and 0% | Population Membrane Permeable-Phenotype (%) [1]: 3% and 5% | Population Mitochondria Different-Phenotype (%) [1]: 2% and 1% | Population Mitotic Cells (%) [1]: 36% and 20% | Population Normal (%) [1]: 97% and 100% | Population Pyknosed Nuclei (%) [1]: 3% | Population Tubulin-Different-Phenotype (%) [1]: 2% and 1% | Total Cell Count [1]: 288 and 151 | Population Apoptotic (%) [2]: 69% and 100% | Population Fragmented Nuclei (%) [2]: 36% and 22% | Population Healthy Nuclei (%) [2]: 57% and 75% | Population Hoechst High Intensity Objects (%) [2]: 1% and 0% | Population Membrane Permeable-Phenotype (%) [2]: 8% and 6% | Population Mitochondria Different-Phenotype (%) [2]: 0% and 6% | Population Normal (%) [2]: 98% and 100% | Population Pyknosed Nuclei (%) [2]: 6% and 2% | Population Tubulin-Different-Phenotype (%) [2]: 1% | Total Cell Count [2]: 215 and 84 | Population Apoptotic (%) [3]: 76% and 92% | Population Fragmented Nuclei (%) [3]: 18% and 14% | Population Healthy Nuclei (%) [3]: 73% and 78% | Population Hoechst High Intensity Objects (%) [3]: 2% and 1% | Population Membrane Permeable-Phenotype (%) [3]: 3% and 7% | Population Mitochondria Different-Phenotype (%) [3]: 2% | Population Normal (%) [3]: 97% and 98% | Population Pyknosed Nuclei (%) [3]: 7% | Population Tubulin-Different-Phenotype (%) [3]: 2% and 4% | Total Cell Count [3]: 341 and 185 | Population Apoptotic (%) [4]: 86% and 100% | Population Fragmented Nuclei (%) [4]: 31% and 16% | Population Healthy Nuclei (%) [4]: 62% and 80% | Population Hoechst High Intensity Objects (%) [4]: 2% and 0% | Population Membrane Permeable-Phenotype (%) [4]: 5% and 3% | Population Mitochondria Different-Phenotype (%) [4]: 1% and 4% | Population Mitotic Cells (%) [4]: 13% and 0% | Population Normal (%) [4]: 97% and 100% | Population Pyknosed Nuclei (%) [4]: 6% and 2% | Population Tubulin-Different-Phenotype (%) [4]: 2% and 3% | Total Cell Count [4]: 240 and 103 | Population Apoptotic (%) [5]: 74% and 81% | Population Fragmented Nuclei (%) [5]: 14% and 13% | Population Healthy Nuclei (%) [5]: 78% and 76% | Population Hoechst High Intensity Objects (%) [5]: 1% | Population Membrane Permeable-Phenotype (%) [5]: 2% and 5% | Population Mitochondria Different-Phenotype (%) [5]: 2% | Population Mitotic Cells (%) [5]: 25% and 18% | Population Normal (%) [5]: 98% | Population Pyknosed Nuclei (%) [5]: 6% and 10% | Population Tubulin-Different-Phenotype (%) [5]: 2% and 1% | Total Cell Count [5]: 484 and 253 | Population Apoptotic (%) [6]: 90% and 100% | Population Fragmented Nuclei (%) [6]: 23% and 17% | Population Healthy Nuclei (%) [6]: 70% and 74% | Population Hoechst High Intensity Objects (%) [6]: 1% and 0% | Population Membrane Permeable-Phenotype (%) [6]: 5% and 3% | Population Mitochondria Different-Phenotype (%) [6]: 1% and 6% | Population Mitotic Cells (%) [6]: 10% and 0% | Population Normal (%) [6]: 98% and 100% | Population Pyknosed Nuclei (%) [6]: 6% and 7% | Population Tubulin-Different-Phenotype (%) [6]: 2% | Total Cell Count [6]: 333 and 152

CCCOc1ccc2[nH]cc(C3=CCNCC3)c2n1.Cl
Population Apoptotic (%) [1]: 80% and 87% | Population Fragmented Nuclei (%) [1]: 31% and 13% | Population Healthy Nuclei (%) [1]: 58% and 78% | Population Hoechst High Intensity Objects (%) [1]: 2% and 1% | Population Membrane Permeable-Phenotype (%) [1]: 2% and 11% | Population Mitochondria Different-Phenotype (%) [1]: 1% and 7% | Population Mitotic Cells (%) [1]: 19% and 12% | Population Normal (%) [1]: 97% and 98% | Population Pyknosed Nuclei (%) [1]: 9% and 8% | Population Tubulin-Different-Phenotype (%) [1]: 1% and 5% | Total Cell Count [1]: 218 and 98 | Population Apoptotic (%) [2]: 86% and 60% | Population Fragmented Nuclei (%) [2]: 24% and 17% | Population Healthy Nuclei (%) [2]: 66% and 74% | Population Hoechst High Intensity Objects (%) [2]: 4% and 0% | Population Membrane Permeable-Phenotype (%) [2]: 6% and 12% | Population Mitochondria Different-Phenotype (%) [2]: 5% | Population Normal (%) [2]: 96% and 100% | Population Pyknosed Nuclei (%) [2]: 8% and 7% | Population Tubulin-Different-Phenotype (%) [2]: 3% and 6% | Total Cell Count [2]: 275 and 134 | Population Apoptotic (%) [3]: 70% and 90% | Population Fragmented Nuclei (%) [3]: 27% and 18% | Population Healthy Nuclei (%) [3]: 61% and 73% | Population Hoechst High Intensity Objects (%) [3]: 1% and 2% | Population Membrane Permeable-Phenotype (%) [3]: 6% and 3% | Population Mitochondria Different-Phenotype (%) [3]: 1% and 3% | Population Normal (%) [3]: 98% and 97% | Population Pyknosed Nuclei (%) [3]: 10% and 8% | Population Tubulin-Different-Phenotype (%) [3]: 3% and 2% | Total Cell Count [3]: 252 and 138 | Population Apoptotic (%) [4]: 92% and 72% | Population Fragmented Nuclei (%) [4]: 25% and 14% | Population Healthy Nuclei (%) [4]: 66% and 78% | Population Hoechst High Intensity Objects (%) [4]: 3% and 0% | Population Membrane Permeable-Phenotype (%) [4]: 5% and 11% | Population Mitochondria Different-Phenotype (%) [4]: 3% and 2% | Population Normal (%) [4]: 96% and 99% | Population Pyknosed Nuclei (%) [4]: 8% and 6% | Population Tubulin-Different-Phenotype (%) [4]: 3% and 4% | Total Cell Count [4]: 323 and 162 | Population Apoptotic (%) [5]: 91% and 75% | Population Fragmented Nuclei (%) [5]: 19% | Population Healthy Nuclei (%) [5]: 69% and 74% | Population Hoechst High Intensity Objects (%) [5]: 2% | Population Membrane Permeable-Phenotype (%) [5]: 5% and 9% | Population Mitochondria Different-Phenotype (%) [5]: 3% | Population Normal (%) [5]: 97% | Population Pyknosed Nuclei (%) [5]: 10% and 6% | Population Tubulin-Different-Phenotype (%) [5]: 1% and 3% | Total Cell Count [5]: 350 and 183 | Population Apoptotic (%) [6]: 100% and 94% | Population Fragmented Nuclei (%) [6]: 18% and 13% | Population Healthy Nuclei (%) [6]: 75% and 78% | Population Hoechst High Intensity Objects (%) [6]: 4% and 0% | Population Membrane Permeable-Phenotype (%) [6]: 5% and 6% | Population Mitochondria Different-Phenotype (%) [6]: 2% and 3% | Population Mitotic Cells (%) [6]: 0% and 5% | Population Normal (%) [6]: 95% and 99% | Population Pyknosed Nuclei (%) [6]: 6% and 7% | Population Tubulin-Different-Phenotype (%) [6]: 3% | Total Cell Count [6]: 423 and 243

Source: ChEMBL document CHEMBL5724801, “EUbOPEN Chemogenomics Library - Multiplex” (2024)
